Screening results: PubChem BioAssay, several laboratories
This is a sample that favours compounds with a hit; in the whole collection about 4.1% have one here.
FLuc inhib CS: firefly luciferase enzyme inhibitors, primary screen, artefact control for luciferase-based inhibitor screens, biochemical, luminescence, ATPLite; inhibition, % at 10 µM; 10 min; 1.5% of 200,000 active;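 active = inhibition above about 50% when tested at 10 µM, limit read from the data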
Target sequence (P08659 whole entry, looked up): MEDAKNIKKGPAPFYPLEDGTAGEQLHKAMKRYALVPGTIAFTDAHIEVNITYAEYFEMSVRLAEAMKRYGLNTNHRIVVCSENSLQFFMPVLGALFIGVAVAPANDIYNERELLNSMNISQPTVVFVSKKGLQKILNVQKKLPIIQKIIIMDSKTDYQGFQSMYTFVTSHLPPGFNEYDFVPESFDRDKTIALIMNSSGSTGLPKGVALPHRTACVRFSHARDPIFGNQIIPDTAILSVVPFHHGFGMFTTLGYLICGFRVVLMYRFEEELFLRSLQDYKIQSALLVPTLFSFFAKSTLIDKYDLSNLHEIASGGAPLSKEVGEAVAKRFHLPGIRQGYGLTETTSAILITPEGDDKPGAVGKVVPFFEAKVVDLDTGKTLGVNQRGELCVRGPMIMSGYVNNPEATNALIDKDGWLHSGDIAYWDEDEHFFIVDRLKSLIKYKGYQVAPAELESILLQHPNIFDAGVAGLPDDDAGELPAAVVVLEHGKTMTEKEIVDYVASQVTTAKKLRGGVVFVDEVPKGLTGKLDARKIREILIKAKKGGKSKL
STAT1 activator: STAT1 signaling activators, primary screen, cell-based, HTS, luciferase reporter; NIH 3T3 STAT1-luciferase reporter, IFN-gamma, luminescence; 100% = IFN-gamma alone, no compound; activation (% of control), % at 5.5 µM; 2.6% of 200,000 active; AID 932, 2007;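 active = activation above the screen-wide mean activation plus 3 SD, cut at about 130% in these data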
NF-kB expr up: activators of NF-kB expression in neurons, primary screen, cell-based, HTS; human neuronal cells, NF-kB reporter expression; active compounds read high; fold change at 12.5 µM; 1.6% of 190,000 active; AID 1239, 2008; in the data active = fold change above about 3.3
FLuc stim CS: FLuc activators, initial screening, artefact control for FLuc-dependent activation tests, biochemical, ATPlite luminescence; 200,000 tested, under 10 active; activation factor at 10 µM; ATPlite luciferase biochemical, 10 min; 0 = ATP-free wells, 1 = DMSO control; AID 1027, 2008;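 active = luciferase activation factor, scaled between plate controls, of at least 2 with compound at 10 µM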
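Assay system: Luciferase/luciferin detection reagent, cell-free biochemical luciferase assay / Read-out: luciferase activation / Benchmarks: No-ATP low control, compound-free enzyme-plus-ATP high control / Medium: PBS buffer for ATP / Detection: luminescence measurement of luciferase light output / Schedule: 10 min at ambient temperature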
APP 5'UTR act: activators of APP 5'UTR luciferase reporter, primary screen, SH-SY5Y cells; SH-SY5Y APP 5'UTR luciferase reporter, luminescence; zero percent = DMSO vehicle wells; activation, % at 2 µM; 1% of 190,000 active; AID 1276, 2008;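 active = activation above a set limit, based on mean plus 3 SD of controls, cut at about 140% in these data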
Hits are given with their value; n = inactive; x = no result shown.

SMILES	FLuc inhib CS	STAT1 activator	NF-kB expr up	FLuc stim CS	APP 5'UTR act
C=CCNC(=O)c1c(Br)cnn1-c1ccc(C)cc1	n	147	n	n	n
COc1ccc(-c2cnnc(N/N=C/c3ccc(O)c(OC)c3)n2)cc1	81	n	n	n	n
Cc1noc(C)c1C(=O)N1CCN(S(=O)(=O)c2ccc(F)cc2)CC1	n	n	n	n	n
Nc1nc(Nc2cccc(F)c2)nc2ccccc12	57	145	5.3	n	n
Cc1sc(NC(=O)c2ccccc2F)c(CN2CCCCC2)c1C	n	n	n	n	n
O=C(CCN1C(=O)c2cccc3cccc(c23)C1=O)NCc1cccnc1	n	n	n	n	n
Cc1ccsc1/C=N/Nc1ncc(Cl)cc1Cl	n	140	n	n	x
Cc1cccnc1NC(=O)Nc1cccc(C(F)(F)F)c1	n	n	n	n	n
COc1ccc(CC(=O)Nc2ccc(-c3noc(-c4cccc(OC)c4)n3)cc2)cc1	n	n	n	n	n
c1ccc(CCn2nnnc2CN2CCc3ccccc32)cc1	n	n	n	n	n
COc1cccc(-c2nc(-c3ccccc3)no2)c1	n	150	7.3	n	n
O=C(NC1=NCCS1)c1cc2ccccc2o1	86	n	4.8	n	n
CCOc1ccc(/C=C/C(=O)C(C(N)=O)=C2SCCS2)cc1	58.0	n	n	n	n
COc1ccc(S(=O)(=O)N2CCc3ccccc32)cc1C(=O)OCC(=O)c1c(N)n(C)c(=O)n(C)c1=O	n	n	x	n	n
CCn1cc(/C=C/C(=O)c2ccc(O)cc2)c(C)n1	90	n	3.6	n	n
O=C(O)c1ccc2nc(-c3ccccc3)sc2c1	n	n	9.09	n	n
CCOC(=O)c1c(-c2ccccc2)nc2ccc(C)cn12	n	137.9	n	n	n
COc1ccc(C(=O)O/N=C(\N)c2ccncc2)cc1OC	n	n	n	n	n
CC(=O)c1cccc(NC(=O)COC(=O)c2ccc3c(c2)OCCO3)c1	n	n	n	n	n
O=C(c1cc(COc2ccc(F)cc2Cl)on1)N1CCC(c2ccncc2)CC1	n	n	n	n	n
Cc1ccc(OC(=O)c2ccc3nc(C)sc3c2)cc1	n	n	n	n	n
COc1ccc(C(=O)c2c[nH]c3ccccc23)cc1	63.5	133.7	3.52	n	n
Cc1cccc(/C(N)=N/OC(=O)Cc2cccs2)c1	n	132	n	n	n
COc1cc(/C=N/NC(=O)c2ccoc2C)cc(OC)c1O	n	135	n	n	n
Cc1ccc(-c2ccc(CO)o2)cc1N	n	n	n	n	n
SMILES	FLuc inhib CS	STAT1 activator	NF-kB expr up	FLuc stim CS	APP 5'UTR act
Nc1c(C(=O)c2ccc(Cl)cc2)sc2nc3c(cc12)CCC3	n	n	n	n	135.2
CC(=O)c1cccc(Nc2nc(=O)c3cccnc3s2)c1	n	n	3.4	n	n
CCOC(=O)N1CCN(c2ncc(C(F)(F)F)cc2Cl)CC1	n	n	n	n	n
Cc1ccc(NC2Nc3cc(C)nn3S2)c(C)c1 (stereo unspecified)	n	142	n	n	n
Cc1cc(C(=O)NNC(=S)NCC(C)C)cs1	n	n	n	n	n
CCN1CCN(Cc2nc(N)nc(Nc3ccc(C)c(C)c3)n2)CC1	n	n	n	n	n
COc1cc(/C=N/N2C(=O)c3ccccc3C2=O)ccc1O	56.9	n	n	n	n
COc1cccc(-n2c(N)c(C#N)c3ccc([N+](=O)[O-])cc3c2=O)c1	n	n	n	n	n
CCN(CC)c1ccc(/C=N/NC(=O)c2ccc([N+](=O)[O-])cc2)cc1	n	n	n	n	n
COc1ccc2[nH]c(-c3cccc(F)c3)cc(=O)c2c1	n	n	5.46	n	n
COc1nc(C)ccc1-c1noc(-c2ccncc2)n1	n	131	n	n	n
CC(=O)NCc1ccc(C(=O)CCl)s1	n	n	4.03	n	n
COc1ccc(C(=O)NNC(=O)c2ccccn2)cc1	97	n	n	n	n
CCN(CC)C(=O)c1ccc2c(c1[N+](=O)[O-])C(=O)c1ccccc1C2=O	n	n	n	n	n
O=C(NC1=NCCS1)c1cccs1	n	n	n	n	n
CCC(=O)Nc1ccc(NC(=O)c2cc3ccccc3o2)cc1	n	n	n	n	n
Cc1ccnc(NS(=O)(=O)c2ccc(NC(=O)c3ccc([N+](=O)[O-])s3)cc2)n1	n	n	5.68	n	n
C=CCNC(=O)NC(=O)COC(=O)/C(C#N)=C/c1cc(C)n(CC(C)C)c1C	n	n	n	n	n
CN(CCCNC(=O)C1CCC(=O)N1Cc1ccc(F)cc1)c1ccccc1 (stereo unspecified)	n	n	n	n	n
CSc1ccc(/C=N/n2c(C)cc(C)cc2=O)cc1	n	130.5	n	n	n
Cc1cccnc1NC(=O)Nc1ccc(F)cc1	n	136	n	n	n
Cc1ccc2[nH]c(-c3cccc(F)c3)cc(=O)c2c1	n	n	3.79	n	n
Cc1ccc(/C(N)=N/OC(=O)Cc2cccc3ccccc23)cc1	n	n	n	n	n
COc1ccc(Cc2noc(CN(C)Cc3ccc(-n4cccn4)cc3)n2)cc1OC	n	n	n	n	n
CC(=O)Nc1ccc(NC(=O)CSc2nnc(CNc3ccc(F)cc3)n2CC2CCCO2)cc1 (stereo unspecified)	n	n	n	n	n
SMILES	FLuc inhib CS	STAT1 activator	NF-kB expr up	FLuc stim CS	APP 5'UTR act
COC(=O)c1ccc(NC(=O)Nc2ccc3c(c2)nc(C)n3C)cc1	n	n	n	n	n
Brc1ccc(-c2nnc(-c3cccc(Br)c3)o2)cc1	n	n	n	n	n
CC(C)=NN/C(N)=N/C(=S)Nc1ccc(C)cc1	54	n	n	n	n
O=c1[nH]c(=O)c2nc(-c3ccc(Cl)cc3)cnc2[nH]1	n	n	n	n	n
Cc1cccc(C(=O)O/N=C2\CCCc3ccccc32)c1	81	n	n	n	n
COc1ccc(C(=O)O)cc1S(=O)(=O)N(C)C	n	n	n	n	n
O=c1oc2c(CN3CCCCC3)c(O)ccc2c2c1CCCC2	n	n	n	n	n
COc1cc(/C=N/N=C2/C(=O)Nc3ccccc32)ccc1O	94.1	n	n	n	n
COc1ccc(S(=O)(=O)N2CCCCC2)cc1NC(=O)C1CCCO1 (stereo unspecified)	n	n	n	n	n
CCOc1ccc(NC(=O)Nc2cccc(C(=O)O)c2)cc1	92	n	n	n	n
Cn1ncc(N2CCN(C(=O)c3ccc(Cl)cc3)CC2)c(Cl)c1=O	n	n	n	n	n
COc1ccccc1-n1cnnc1SCC(=O)Nc1cc(C)on1	n	n	n	n	n
